Laboratory results as given in ChEMBL document CHEMBL1921740, “Pyrrolamide DNA gyrase inhibitors: optimization of antibacterial activity and efficacy” (Bioorg Med Chem Lett, 2011).
Converted amounts (≈) assume the structure as drawn.

How the values were obtained:
DNA gyrase subunit B = DNA gyrase subunit B (Staphylococcus aureus, UniProt P0A0K8); experiment: Inhibition of ATPase activity of recombinant Staphylococcus aureus DNA gyrase B hybrid tetramer enzyme reconstituted from Escherichia coli GyrA by ammonium molybdate/malachite green phosphate assay
Sequence of DNA gyrase subunit B (P0A0K8 whole entry): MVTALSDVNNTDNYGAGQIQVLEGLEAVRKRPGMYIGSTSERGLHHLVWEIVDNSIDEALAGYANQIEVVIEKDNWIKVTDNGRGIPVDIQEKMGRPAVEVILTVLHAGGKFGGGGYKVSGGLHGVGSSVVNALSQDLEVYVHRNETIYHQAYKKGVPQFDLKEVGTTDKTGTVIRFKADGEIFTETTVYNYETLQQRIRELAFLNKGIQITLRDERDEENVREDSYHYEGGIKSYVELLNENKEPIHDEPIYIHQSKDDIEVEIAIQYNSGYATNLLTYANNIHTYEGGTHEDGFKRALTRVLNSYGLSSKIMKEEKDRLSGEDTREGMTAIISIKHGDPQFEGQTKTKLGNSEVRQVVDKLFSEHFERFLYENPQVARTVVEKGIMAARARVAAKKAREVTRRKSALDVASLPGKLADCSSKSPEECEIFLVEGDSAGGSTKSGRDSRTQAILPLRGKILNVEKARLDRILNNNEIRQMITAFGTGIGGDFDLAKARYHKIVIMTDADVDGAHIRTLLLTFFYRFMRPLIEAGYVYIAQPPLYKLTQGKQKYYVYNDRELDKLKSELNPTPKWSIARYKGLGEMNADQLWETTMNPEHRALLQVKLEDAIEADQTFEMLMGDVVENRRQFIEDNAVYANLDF
Summary of the method: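 GyrB ATPase activity of a hybrid tetramer reconstituted in vitro from recombinant S. aureus protein. Released phosphate detected with ammonium molybdate/malachite green. Test compound assayed across a range of concentrations.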

Streptococcus pneumoniae [1] = experiment: Antibacterial activity against Streptococcus pneumoniae ARC548; format: functional
Staphylococcus aureus [2] = experiment: Antibacterial activity against Staphylococcus aureus ARC516; format: functional
Staphylococcus aureus [3] = experiment: Antibacterial activity against methicillin-resistant, quinolone-resistant Staphylococcus aureus ARC517; format: functional
Moraxella catarrhalis = experiment: Antibacterial activity against Moraxella catarrhalis ARC445; format: functional
Enterococcus faecium = experiment: Antibacterial activity against Enterococcus faecium ARC073; format: functional
Haemophilus influenzae = experiment: Antibacterial activity against Haemophilus influenzae ARC446; format: functional
Escherichia coli [4] = experiment: Antibacterial activity against Escherichia coli ARC523; format: functional
Escherichia coli [5] = experiment: Antibacterial activity against TolC-deficient Escherichia coli ARC524; format: functional
Streptococcus pneumoniae [6] = experiment: Antibacterial activity against Streptococcus pneumoniae ARC548 infected in po dosed CD1 mouse lung infection pneumonia model assessed as reduction in viable bacterial counts administered 18 hrs after post infection measured after 24 hrs; format: functional
Summary of the method: (§1)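 Mice infected in the lung with S. pneumoniae received oral doses of drug or vehicle starting 18 h post-infection, at 40, 60 or 80 mg/kg, with a pre-treatment control group. Lungs were taken 24 h after treatment began, and homogenates were serially diluted and plated for viable counts. Results are reported as group mean log CFU/lung ± standard error.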

Streptococcus pneumoniae [7] = experiment: Antibacterial activity against Streptococcus pneumoniae ARC548 infected in po dosed CD1 mouse lung infection pneumonia model assessed as dose required to maximum effect on reduction of viable bacterial counts administered 18 hrs after post infection measured after 24 hrs; format: functional; summary of the method: as §1
[8] = Streptococcus pneumoniae, ARC548, read-out: MIC
[9] = Staphylococcus aureus, ARC516, read-out: MIC
[10] = Staphylococcus aureus, ARC517, read-out: MIC
[11] = Moraxella catarrhalis, ARC445, read-out: MIC
[12] = Enterococcus faecium, ARC073, read-out: MIC
[13] = Haemophilus influenzae, ARC446, read-out: MIC
[14] = Escherichia coli, ARC524, read-out: MIC

| Compound | IC50 (DNA gyrase subunit B) [nM] | MIC (Streptococcus pneumoniae [1]; [8]) [µg/mL] | MIC (Staphylococcus aureus [2]; [9]) [µg/mL] | MIC (Staphylococcus aureus [3]; [10]) [µg/mL] | MIC (Moraxella catarrhalis; [11]) [µg/mL] | MIC (Enterococcus faecium; [12]) [µg/mL] | MIC (Haemophilus influenzae; [13]) [µg/mL] | MIC (Escherichia coli [4]) [µg/mL] | MIC (Escherichia coli [5]; [14]) [µg/mL] | Activity (Streptococcus pneumoniae [6]) | ED50 (Streptococcus pneumoniae [6]) [mg/kg] | Activity (Streptococcus pneumoniae [7]) [mg/kg] | MIC (Streptococcus pneumoniae [1]) [µg/mL] | MIC (Staphylococcus aureus [2]) [µg/mL] | MIC (Staphylococcus aureus [3]) [µg/mL] | MIC (Moraxella catarrhalis) [µg/mL] | MIC (Enterococcus faecium) [µg/mL] | MIC (Haemophilus influenzae) [µg/mL] | MIC (Escherichia coli [5]) [µg/mL] |
| --- | --- | --- | --- | --- | --- | --- | --- | --- | --- | --- | --- | --- | --- | --- | --- | --- | --- | --- | --- |
| Cc1[nH]c(C(=O)NC2CCN(C3CN[C@H](C(=O)O)C3)CC2)c(Cl)c1Cl (stereo not given in full) | 129000 | > 64 | > 64 | > 64 | > 64 | > 64 | > 64 | > 64 | > 64 |  |  |  |  |  |  |  |  |  |  |
| Cc1[nH]c(C(=O)NC2CCN(c3cc(C(=O)O)cc(Cl)n3)CC2)c(Cl)c1Cl | 10 | 0.5 (≈ 1.16 µM) | 2 (≈ 4.63 µM) | 2 (≈ 4.63 µM) | 0.13 (≈ 0.301 µM) | 1 (≈ 2.32 µM) | 4 (≈ 9.27 µM) | > 64 | 0.25 (≈ 0.579 µM) |  |  |  |  |  |  |  |  |  |  |
| Cc1[nH]c(C(=O)NC2CCN(c3nc(C(=O)O)cs3)CC2)c(Cl)c1Cl | 20 | 0.5 (≈ 1.24 µM) | 8 (≈ 19.8 µM) | 8 (≈ 19.8 µM) | 0.5 (≈ 1.24 µM) | 4 (≈ 9.92 µM) | 2 (≈ 4.96 µM) | > 64 | 0.25 (≈ 0.62 µM) |  |  |  |  |  |  |  |  |  |  |
| Cc1[nH]c(C(=O)N[C@@H]2CCN(c3ncc(C(=O)O)s3)C[C@@H]2F)c(Cl)c1Cl |  | 0.06 (≈ 0.142 µM) | 2 (≈ 4.75 µM) | 2 (≈ 4.75 µM) | 0.06 (≈ 0.142 µM) | 0.25 (≈ 0.593 µM) | 0.25 (≈ 0.593 µM) | > 64 | 0.06 (≈ 0.142 µM) | Dose-dependent effect | 54 | 80 |  |  |  |  |  |  |  |
| CONC(=O)c1cnc(N2CCC(NC(=O)c3[nH]c(C)c(Cl)c3Cl)CC2)s1 | 50 | 1 (≈ 2.31 µM) | 8 (≈ 18.5 µM) | 8 (≈ 18.5 µM) | 1 (≈ 2.31 µM) | 8 (≈ 18.5 µM) | 16 (≈ 37 µM) | > 64 | 0.25 (≈ 0.578 µM) |  |  |  |  |  |  |  |  |  |  |
| Cc1[nH]c(C(=O)NC2CCN(c3cc(C(N)=O)cc(Cl)n3)CC2)cc1C#N | 150 | 4 (≈ 10.3 µM) |  | > 64 |  |  | > 64 |  |  |  |  |  |  |  |  |  |  |  |  |
| Cc1[nH]c(C(=O)N[C@H]2CCN(c3ncc(C(=O)O)s3)C[C@H]2F)c(Cl)c1Cl (racemic) | < 10 |  |  |  |  |  |  | > 64 |  |  |  |  | 0.13 (≈ 0.309 µM) | 2 (≈ 4.75 µM) | 4 (≈ 9.49 µM) | <0.06 | 0.5 (≈ 1.19 µM) | 0.5 (≈ 1.19 µM) | 0.13 (≈ 0.309 µM) |
| Cc1ccc(C(=O)NC2CCN(c3cc(C(N)=O)cc(Cl)n3)CC2)[nH]1 | 6900 | > 64 | > 64 | > 64 | > 64 | > 64 | > 64 | > 64 | > 64 |  |  |  |  |  |  |  |  |  |  |
| Cc1[nH]c(C(=O)NC2CCN(c3cc(C(N)=O)cc(Cl)n3)CC2)c(Cl)c1Cl | 30 | 1 (≈ 2.32 µM) | 4 (≈ 9.29 µM) | 4 (≈ 9.29 µM) | 2 (≈ 4.64 µM) | 4 (≈ 9.29 µM) | > 64 | > 64 | 2 (≈ 4.64 µM) |  |  |  |  |  |  |  |  |  |  |
| Cc1[nH]c(C(=O)NC2CCN(c3nnco3)CC2)c(Cl)c1Cl | 230 | 4 (≈ 11.6 µM) | 32 (≈ 93 µM) | 32 (≈ 93 µM) | 4 (≈ 11.6 µM) | 32 (≈ 93 µM) | 64 (≈ 186 µM) | > 64 | 4 (≈ 11.6 µM) |  |  |  |  |  |  |  |  |  |  |
| Cc1[nH]c(C(=O)NC2CCN(c3cc(C(N)=O)cc(Cl)n3)CC2)cc1Cl | 110 | 4 (≈ 10.1 µM) | > 32 | 32 (≈ 80.8 µM) |  | > 32 | > 64 | > 64 | 8 (≈ 20.2 µM) |  |  |  |  |  |  |  |  |  |  |
| Cc1[nH]c(C(=O)N[C@@H]2CCN(c3ncc(C(=O)O)s3)C[C@H]2F)c(Cl)c1Cl (racemic) | 110 | 8 (≈ 19 µM) | > 64 | > 64 | 16 (≈ 38 µM) | 32 (≈ 76 µM) | 64 (≈ 152 µM) | > 64 | 4 (≈ 9.49 µM) |  |  |  |  |  |  |  |  |  |  |
| Cc1[nH]c(C(=O)N[C@H]2CCN(c3ncc(C(=O)O)s3)C[C@H]2F)c(Cl)c1Cl | 35 |  |  |  |  |  |  |  |  |  |  |  | 2 (≈ 4.75 µM) | 16 (≈ 38 µM) | 32 (≈ 76 µM) | 1 (≈ 2.37 µM) | 4 (≈ 9.49 µM) | 4 (≈ 9.49 µM) | 0.5 (≈ 1.19 µM) |
| Cc1[nH]c(C(=O)NC2CCN(c3cc(C(N)=O)cc(Cl)n3)CC2)cc1Br | 100 | 4 (≈ 9.08 µM) | 32 (≈ 72.6 µM) | 32 (≈ 72.6 µM) | 8 (≈ 18.2 µM) | > 64 | 64 (≈ 145 µM) | > 64 | 4 (≈ 9.08 µM) |  |  |  |  |  |  |  |  |  |  |
| Cc1[nH]c(C(=O)NC2CCN(c3ncc(C(=O)O)s3)CC2)c(Cl)c1Cl | 20 | 0.5 (≈ 1.24 µM) | 8 (≈ 19.8 µM) | 8 (≈ 19.8 µM) | 0.5 (≈ 1.24 µM) | 2 (≈ 4.96 µM) | 2 (≈ 4.96 µM) | > 64 | 0.25 (≈ 0.62 µM) |  |  |  |  |  |  |  |  |  |  |
